Activity calls are given as the source filed them. The calls are words filed in the database; no cut-off is given here.
Columns and labels:
Rattus norvegicus [1] = test: Toxicity in Fischer-344 rat assessed as ulcerogenicity at 0.2 mmol/kg, ip; format: organism-based; settings: in vivo
SF-268 [2] = test: Cytotoxicity against human SF268 cells after 48 hrs by sulforhodamine B assay; format: cell-based; settings: sf-268, 48 h
In short: (§1)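 Cells grown in RPMI 1640 with 5% heat-inactivated FCS, 2 mM L-glutamine and antibiotics, 37 °C, 5% CO2; viability >95% by trypan blue. Seeded 5.000-7.500 cells/well and preincubated 24 h. Compounds in DMSO added at 10-fold dilutions (100 to 0.01 µM) for 48 h. Fixed with cold TCA, SRB-stained, absorbance read at 530 nm. GI50, TGI and LC50 derived from three independent experiments, each in triplicate.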

SF-268 [3] = test: Antiproliferative activity against human SF268 cells after 48 hrs by sulforhodamine B assay; format: functional; settings: SF-268, 48 h
In short: (§2)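 Cells grown in RPMI 1640 with 5% heat-inactivated FCS, 2 mM L-glutamine and antibiotics at 37 °C, 5% CO2; viability >95% by trypan blue. Seeded at 5.000-7.500 cells/well and preincubated 24 h. Compound in DMSO added at 10-fold dilutions (100 to 0.01 µM) for 48 h. TCA fixation, SRB staining, absorbance at 530 nm. GI50, TGI and LC50 derived. Three independent experiments, each in triplicate.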

[4] = target: Aldo-keto reductase family 1 member B1 (Rattus norvegicus) (UniProt P07943); test: Inhibition of ALR2 in Fischer-344 rat lens at 100 uM; format: tissue-based; settings: Lens of camera-type eye
In short: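 Enzyme partially purified from lenses of Fischer-344 rats of both sexes. Lenses homogenized in cold water, spun at 10000 g, 0-4 °C, 15 min; supernatant precipitated at 40% ammonium sulphate saturation and spun again. Compound in 10% aqueous DMSO, tested at 100 µM. D,L-glyceraldehyde substrate; NADPH consumption read at 340 nm. At least triplicate.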

Glycine max = test: Inhibition of soybean 5LOX assessed as conversion of sodium linoleate to 13-[…] acid at 100 uM
In short: (§3)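 Soybean lipoxygenase (1/9 × 10^-4 w/v in saline) incubated at room temperature with compound in DMSO and 0.1 mM sodium linoleate. Formation of 13-hydroperoxylinoleic acid followed at 234 nm. NDGA reference inhibitor. At least triplicate.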

Rattus norvegicus [5] = test: Antiinflammatory activity in carrageenan-induced Fischer-344 rat paw oedema at 0.01 mmol/kg, ip after 3.5 hrs; format: functional; settings: for inhibition in vivo at 10 µmol/kg: Fischer-344, ip
In short: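 Fischer-344 rats (150–200g), both sexes, pregnant females excluded, 6–15 per group. Oedema induced in right hind paw by intradermal 0.1 mL 2% carrageenin in water. Compound given ip with the carrageenin, dissolved in water (HCl salt) or suspended with Tween 80 (bases). Euthanized at 3.5 h. Injected minus uninjected paw weight compared with water-treated controls as % inhibition. Mean of two experiments.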

MCF7 [6] = test: Cytotoxicity against human MCF7 cells after 48 hrs by sulforhodamine B assay; format: cell-based; settings: mcf7, 48 h; in short: as §1
NCI-H460 [7] = test: Antiproliferative activity against human NCI-H460 cells after 48 hrs by sulforhodamine B assay; format: functional; settings: NCI-H460, 48 h; in short: as §2
MCF7 [8] = test: Antiproliferative activity against human MCF7 cells after 48 hrs by sulforhodamine B assay; format: functional; settings: MCF7, 48 h; in short: as §2
[9] = Lipophilicity, RM of the compound assessed by RPTLC; format: physicochemical
In short: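 Determined by reverse-phase TLC with plates developed in mobile-phase-saturated closed tanks at 24 °C and spots detected under UV. RM = log[(1/Rf) − 1], from 10 individual Rf measurements.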

NCI-H460 [10] = test: Cytotoxicity against human NCI-H460 cells after 48 hrs by sulforhodamine B assay; format: cell-based; settings: nci-h460, 48 h; in short: as §1
[11] = Therapeutic index, ratio of LC50 for human SF268 cells to GI50 for human SF268 cells; format: cell-based, SF-268; settings: read-out: TI
In short: (§4)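 Index is LC50/GI50 from the 48 h SRB growth assay (100–0.01 µM, 10-fold dilutions). Where LC50 exceeded 100 µM, the highest concentration tested, it was taken as 100 µM.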

[12] = Therapeutic index, ratio of LC50 for human MCF7 cells to GI50 for human MCF7 cells; format: cell-based; settings: read-out: TI; in short: as §4
[13] = Therapeutic index, ratio of LC50 for human NCI-H460 cells to GI50 for human NCI-H460 cells; format: cell-based; settings: read-out: TI; in short: as §4
[14] = Inhibition of soybean 5LOX assessed as conversion of sodium linoleate to 13-[…] acid; design: species or system Glycine max; in short: as §3

Structure (SMILES) | Activity (Rattus norvegicus [1]) | LC50 (SF-268 [2]) | GI50 (SF-268 [3]) | TGI (SF-268 [3]) | inhibition [4] | inhibition (Glycine max) | inhibition in vivo at 10 µmol/kg (Rattus norvegicus [5]) | LC50 (MCF7 [6]) | GI50 (NCI-H460 [7]) | TGI (NCI-H460 [7]) | GI50 (MCF7 [8]) | TGI (MCF7 [8]) | Rm [9] | LC50 (NCI-H460 [10]) | selectivity ratio [11] | selectivity ratio [12] | selectivity ratio [13] | IC50 [14] | inhibition (Rattus norvegicus [5])
O=C1/C(=C/c2c[nH]cn2)CNC/C1=C\c1c[nH]cn1 | Non-toxic | > 100 µM | > 100 µM | > 100 µM | inactive | 36% | 11.5% | > 100 µM | > 100 µM | > 100 µM | > 100 µM | > 100 µM | -0.552 | > 100 µM | – | – | – | – | –
O=C1/C(=C/c2ccccc2)CNC/C1=C\c1ccccc1 | Non-toxic | 9.1 µM | 0.9 µM | 4.7 µM | 49% | 8% | 43% | 9 µM | 2 µM | 6.1 µM | 0.8 µM | 4.1 µM | 0.135 | 10.3 µM | 10 | 11.6 | 5.2 | – | –
O=C1/C(=C/c2ccc3[nH]ccc3c2)CNC/C1=C\c1ccc2[nH]ccc2c1 | Non-toxic | > 100 µM | > 100 µM | > 100 µM | inactive | – | 36% | > 100 µM | > 100 µM | > 100 µM | 69.5 µM | > 100 µM | 0.166 | > 100 µM | – | 1.4 | – | 410 µM | –
Cc1ccc(/C=C2\CNC/C(=C\c3ccc(C)s3)C2=O)s1 | Non-toxic | > 100 µM | 65.2 µM | > 100 µM | inactive | inactive | 62% | > 100 µM | 99.3 µM | > 100 µM | 80.7 µM | > 100 µM | 0.031 | > 100 µM | 1.5 | 1.2 | 1 | – | –
COc1ccc2c(c1)c(CC(=O)O)c(C)n2C(=O)c1ccc(Cl)cc1 [INDOMETHACIN] | – | – | – | – | – | – | 47% | – | – | – | – | – | – | – | – | – | – | – | –
COc1cc(/C=C/C(=O)CC(=O)/C=C/c2ccc(O)c(OC)c2)ccc1O [CURCUMIN] | – | 61 µM | 5.1 µM | 9.2 µM | 12% | 38% | – | 67.2 µM | 16.7 µM | 50.1 µM | 4.7 µM | 8.3 µM | – | 83.4 µM | 11.9 | 14.2 | 5 | – | –
O=C1/C(=C/c2cccs2)CNC/C1=C\c1cccs1 | Non-toxic | > 100 µM | 98.8 µM | > 100 µM | 45.5% | – | – | > 100 µM | > 100 µM | > 100 µM | > 100 µM | > 100 µM | 0.176 | > 100 µM | 1 | – | – | 330 µM | inactive
O=C1/C(=C/c2ccc(OCc3ccc(Br)cc3)cc2)CNC/C1=C\c1ccc(OCc2ccc(Br)cc2)cc1 | Non-toxic | > 100 µM | > 100 µM | > 100 µM | inactive | 18% | 49% | > 100 µM | > 100 µM | > 100 µM | 49.9 µM | 96.8 µM | 0.076 | > 100 µM | – | 2 | – | – | –
O=C1/C(=C/c2c[nH]c3ccccc23)CNC/C1=C\c1c[nH]c2ccccc12 | Non-toxic | 8.2 µM | 3.3 µM | 5.7 µM | 27.8% | – | 33% | 8.2 µM | 3.5 µM | 6.1 µM | 3.7 µM | 6 µM | 0.597 | 8.7 µM | 2.5 | 2.2 | 2.4 | 280 µM | –
Cc1ccsc1/C=C1\CNC/C(=C\c2sccc2C)C1=O | Non-toxic | > 100 µM | 53.8 µM | > 100 µM | 56% | inactive | 27% | > 100 µM | 73.2 µM | > 100 µM | 63 µM | > 100 µM | -0.03 | > 100 µM | 1.9 | 1.6 | 1.4 | – | –
